# Calls of active or inactive are those of the source.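 Rule for the calls: active = fold change below the hit cutoff of 0.7; inactive = the rest.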
# Biological target: Nuclear receptor ROR-alpha (Homo sapiens) (UniProt P35398)
# Assay: decrease of GAL4-RORa LBD luciferase signal – cell-based, luminescence, assay provider, RORA inverse agonist project, late-stage follow-up (AID 463078)
# Conditions: HEK293T GAL4-RORa LBD luciferase reporter, 20 h; at 10 µM; hits give low values
# Procedure, shortened: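 material = HEK293T cells with GAL4-RORα LBD and UAS-luciferase | controls = DMSO vehicle-treated cells as reference | measured by = luminescence | timing = compound exposure 20 h, after 24 h bulk transfection and replating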
# Sequence of Nuclear receptor ROR-alpha (Homo sapiens) (P35398 whole entry, looked up, the tested form may be a part): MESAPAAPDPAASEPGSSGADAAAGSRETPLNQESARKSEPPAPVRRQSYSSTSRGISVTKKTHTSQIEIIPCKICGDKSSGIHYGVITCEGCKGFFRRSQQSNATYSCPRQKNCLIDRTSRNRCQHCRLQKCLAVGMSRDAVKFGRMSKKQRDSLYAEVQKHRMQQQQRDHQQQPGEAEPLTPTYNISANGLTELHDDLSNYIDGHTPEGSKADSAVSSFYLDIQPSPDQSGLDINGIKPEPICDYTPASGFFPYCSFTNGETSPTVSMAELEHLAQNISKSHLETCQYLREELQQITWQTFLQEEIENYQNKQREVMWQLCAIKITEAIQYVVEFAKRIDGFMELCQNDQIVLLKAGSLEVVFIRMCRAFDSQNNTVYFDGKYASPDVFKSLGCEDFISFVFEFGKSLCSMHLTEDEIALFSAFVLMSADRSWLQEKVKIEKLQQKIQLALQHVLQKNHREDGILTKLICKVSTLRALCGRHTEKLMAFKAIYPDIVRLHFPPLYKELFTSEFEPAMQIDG
row,fold change,SMILES
1,1.23 (inactive),O=C(Nc1ccc(C(O)(C(F)(F)F)C(F)(F)F)cc1)c1ccc(Cl)cc1
2,1.71 (inactive),O=C(Nc1ccc(C(O)(C(F)(F)F)C(F)(F)F)cc1)c1ccc(F)cc1F
3,0.63,O=S(=O)(Nc1ccc(C(O)(C(F)(F)F)C(F)(F)F)cc1)c1cccs1
4,0.806 (inactive),O=C(Nc1ccc(C(O)(C(F)(F)F)C(F)(F)F)cc1)c1ccccc1C(F)(F)F
5,1.1 (inactive),O=C(Nc1ccc(C(O)(C(F)(F)F)C(F)(F)F)cc1)c1ccc(F)cc1Cl
6,0.944 (inactive),O=C(Nc1ccc(C(O)(C(F)(F)F)C(F)(F)F)cc1)c1c(F)cccc1F
